Laboratory results: publication PMC2943495 (Chemistry & biology, 2010)
Values belong to the compound of their own block, whether it stands above or below them.

Assays:
[1] = ref Inoue et al., 2005; cited from earlier work
[2] = biological target: FRB-FKBP; settings: ref Bierer et al., 1990, cited from earlier work
[3] = biological target: FRB-FKBP (Homo sapiens, UniProt P42345+P62942); test: Real-time reversibility of CBG-N + CBG-C PCA; format: cell-based
[4] = tested on: PCA luciferase; test: Control: effect on PCA luciferase enzyme activity; settings: data not shown
[5] = tested on: IκBα/β-TrCP; test: Two-color PCA switch, red: IκBα/β-TrCP interaction; format: cell-based; settings: HEK293T, TNFα 20 ng/ml
[6] = tested on: NFκB; test: NFκB-dependent transcriptional reporter; format: cell-based; settings: HEK293T, 2 hours
Method in brief: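 HEK293T cells in 24-well plates were transfected with an NFκB-driven FLuc reporter (200 ng/well). At 48 h the medium was changed to DMEM imaging medium. After 15 min equilibration a pre-treatment image was taken. Cells then received TNFα (20 ng/ml final) and/or a GSK3β inhibitor (50 μM final) or DMSO vehicle, and were re-imaged after 2 h in a humidified 5% CO2 incubator. Photon flux is reported as mean fold-initial ± S.E.M.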

[7] = tested on: β-cat/β-TrCP; test: Two-color PCA switch, green: β-cat/β-TrCP interaction; format: cell-based; settings: HEK293T
[8] = tested on: EGFR; test: EGFR-CBG PCA conformation sensing in CHO TetOn cells; format: cell-based
Method in brief: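 CHO TetOn cells in 96-well plates were transfected for 24 h with EGFR-CBG PCA fusion pairs, then serum-starved for 3 h. They were pre-incubated for 20 min untreated, with DMSO vehicle, or with test compound (10 μM). Baseline was imaged every 15 s for 10 min, then 25 nM EGF was added and imaging continued for 20 min. Untreated-well signal was subtracted. Mean of 8 replicate wells.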

[9] = biological target: ΔFRB (S2035I)-FKBP (Homo sapiens, UniProt P42345+P62942, S2035I); test: Luciferase PCA with mutant S2035I FRB; format: cell-based; settings: HEK293T, 100 nM rapamycin for 6 hrs, Δ-N fusions
Sequence of ΔFRB (S2035I)-FKBP (P42345 2024-2113 S2035I): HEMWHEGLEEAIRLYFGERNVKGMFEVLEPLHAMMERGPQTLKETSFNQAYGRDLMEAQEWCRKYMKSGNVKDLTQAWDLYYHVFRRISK
Sequence of ΔFRB (S2035I)-FKBP (P62942 whole entry, the tested form may be a part): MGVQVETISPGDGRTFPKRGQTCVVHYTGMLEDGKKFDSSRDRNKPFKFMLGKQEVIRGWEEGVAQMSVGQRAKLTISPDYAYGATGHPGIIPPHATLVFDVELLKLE

[10] = tested on: IκBα; test: IκBα-FLuc fusion reporter processing in HepG2 cells; format: cell-based; settings: HepG2, TNFα 20 ng/mL
Method in brief: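 HepG2 cells were transiently transfected with a κB5-driven IκBα-FLuc fusion reporter (wild type or Ser32/Ser36 Ala mutants). After 48 h the medium was replaced with fresh medium containing D-luciferin, and cells were stimulated with TNFα (20 ng/mL) or vehicle. Real-time bioluminescence imaging was run under 5% CO2. Photon flux is reported as fold-initial, fold-untreated, mean ± S.E.M.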

Sequence of FRB-FKBP (Homo sapiens, UniProt P42345+P62942) (P42345 2024-2113 limits assumed): as the sequence (P42345 2024-2113 S2035I) above, with I12S counted along it
Sequence of FRB-FKBP (Homo sapiens, UniProt P42345+P62942) (P62942 whole entry): as the sequence (P62942 whole entry, the tested form may be a part) above

change of bioluminescence after rapamycin pre-treatment ([3]; HEK293T, CBG-N + CBG-C, rapamycin 10 nM, FK506 10 μM added at […]): brisk loss of bioluminescence
Compound: C=CC[C@@H]1/C=C(\C)C[C@H](C)C[C@H](OC)[C@H]2O[C@@](O)(C(=O)C(=O)N3CCCC[C@H]3C(=O)O[C@H](/C(C)=C/[C@@H]3CC[C@@H](O)[C@H](OC)C3)[C@H](C)[C@@H](O)CC1=O)[C@H](C)C[C@@H]2OC [FK506]
membrane permeability [1]: somewhat low | Ki ([2]; read-out: previously reported literature Ki): 0.4 nM

effect on PCA luciferase enzyme activity per se [4]: no effect
Compound: Cn1cc(C2=C(c3ccc(Cl)cc3Cl)C(=O)NC2=O)c2ccccc21 [SB-216763]
basal and TNFα-induced IκBα/β-TrCP interactions (red photon flux) ([5]; SB-216763 50 μM): inhibited | TNFα-stimulated NFκB-dependent transcription (FLuc reporter) ([6]; TNFα 20 ng/ml combined with SB216763 50 μM): dramatically attenuated | basal β-cat/β-TrCP interactions (green photon flux) ([7]; SB-216763 50 μM): attenuated

Compound: N#CC(=C(/N)Sc1ccccc1N)/C(C#N)=C(/N)Sc1ccccc1N [U0126]
recovery of luciferase PCA activity after EGF ([8]; 10 μM U0126, 25 nM EGF): blunted recovery of luciferase PCA activity

Compound: C[C@@H]1C[C@@H]([C@H](O)CC2CC(=O)NC(=O)C2)C(=O)[C@@H](C)C1 [cycloheximide]
luciferase activity after rapamycin induction ([3]; cycloheximide 100 μM added to rapamycin-induced cells): remained stable for up to 8 hours

induction of PCA signal [9]: no detectable induction
Compound: CO[C@H]1C[C@@H]2CC[C@@H](C)[C@@](O)(O2)C(=O)C(=O)N2CCCC[C@H]2C(=O)O[C@H]([C@H](C)C[C@@H]2CC[C@@H](O)[C@H](OC)C2)CC(=O)[C@H](C)/C=C(\C)[C@@H](O)[C@@H](OC)C(=O)[C@H](C)C[C@H](C)/C=C/C=C/C=C/1C [rapamycin]
membrane permeability [1]: somewhat low | Kd ([2]; read-out: previously reported Kd): 0.2 nM

Compound: EGF: recombinant mouse EGF ligand inducing EGFR activation (NSYPGCPSSYDGYCLNGGVCMHIESLDSYTCNCVIGYSGDRCQTRDLRWWELR; UniProt P01132 977-1029, looked up)
luciferase PCA signal response ([8]; 25 nM recombinant mouse EGF): rapid biphasic signal response

Compound: TNFα
IκBα/β-TrCP interactions (red photon flux) [5]: increase in red photon flux | IκBα-FLuc reporter signal (wild type) [10]: loss of signal | NFκB-dependent transcription (FLuc reporter) ([6]; TNFα 20 ng/ml alone): robust transcriptional stimulation | β-cat/β-TrCP basal green photon flux ([7]; TNFα 20 ng/ml): no substantial change
